This passage reports Ki results from ChEMBL document CHEMBL1125403, “Hybrid cholecystokinin-A antagonists based on molecular modeling of lorglumide and L-364,718” (J Med Chem, 1992).

Broadly, the Ki is a dissociation constant, usually derived from enzyme kinetics or from competition with a known ligand. Lower therefore signals higher affinity.

Molecules are shown by their SMILES.

What all share (type): cell membranes, Membrane
Experiment [1] has as its target T1, Cholecystokinin receptor type A (Rattus norvegicus, UniProt P30551).
T1 sequence (P30551 whole entry): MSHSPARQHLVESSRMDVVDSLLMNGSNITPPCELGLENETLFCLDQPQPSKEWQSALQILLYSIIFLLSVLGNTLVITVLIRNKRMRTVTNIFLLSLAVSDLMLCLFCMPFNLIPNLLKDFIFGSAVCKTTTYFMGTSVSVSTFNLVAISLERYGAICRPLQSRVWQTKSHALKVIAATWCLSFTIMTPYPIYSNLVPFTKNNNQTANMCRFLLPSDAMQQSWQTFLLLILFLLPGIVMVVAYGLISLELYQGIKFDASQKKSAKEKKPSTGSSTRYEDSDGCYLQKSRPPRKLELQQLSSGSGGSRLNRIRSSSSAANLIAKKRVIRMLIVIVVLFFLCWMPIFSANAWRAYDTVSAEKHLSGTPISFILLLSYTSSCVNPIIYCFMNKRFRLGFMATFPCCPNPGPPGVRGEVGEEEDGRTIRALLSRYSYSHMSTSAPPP
In words: Inhibition of [3H]L-364718 binding to cholecystokinin type A receptor in rat pancreas membranes. The procedure, abridged:
(§1)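 Male Wistar rat pancreas membranes, homogenized in 10 mM Hepes pH 7.4/5 mM MgCl2/130 mM NaCl, stored at -80 °C. GF/B filtration, scintillation counting. Nonspecific binding with 10 μM lorglumide. IC50 from pseudo-Hill plots, Ki by Cheng-Prusoff. Mean ± SEM of three experiments.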

The target in experiment [2] is T1, Cholecystokinin receptor type A. In words: Displacement of [3H]L-364718 from Cholecystokinin type A receptor of rat pancreatic membranes. The procedure, abridged: as §1
For experiment [3] the target is unchanged. In words: Compound was evaluated for its ability to inhibit [3H]L-364718 binding Cholecystokinin type A receptor in rat pancreas membranes. In outline:
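Male Wistar rat pancreas membranes, homogenized in 10 mM Hepes pH 7.4/5 mM MgCl2/130 mM NaCl, stored at -80 °C. […] GF/B filtration, scintillation counting. Nonspecific binding with 10 μM lorglumide. IC50 from pseudo-Hill plots, Ki by Cheng-Prusoff. Mean ± SEM of three experiments.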

`O=C(NCC=C(c1ccccc1)c1ccccc1)Nc1ccc(Cl)cc1`: the affinity in experiment [1], expressed as Ki, was 90 nM.

In experiment [2], `COc1ccc(C(=CCNC(=O)c2cc3ccccc3[nH]2)c2ccc(OC)cc2)cc1` returned a Ki of over 4000 nM.

Regarding `O=C(NCC=C1c2ccccc2CCc2ccccc21)Nc1ccc(Cl)cc1`, the Ki in experiment [1] was over 4000 nM.

On to `O=C(NCC=C(c1ccccc1)c1ccccc1)c1cc2cccc3c2n1CCC3`, for which the Ki in experiment [2] is over 2000 nM.

As to `O=C(NCC=C(c1ccccc1)c1ccccc1)c1cc2ccccc2[nH]1`, in experiment [2], the Ki was determined as 340 nM.

On to `O=C(NCCC=C(c1ccccc1)c1ccccc1)c1cc2ccccc2[nH]1`, for which the Ki in experiment [3] was over 2000 nM.

Compound `Cc1cccc(NC(=O)NCC=C(c2ccccc2)c2ccccc2)c1` came in with a Ki in experiment [1] of 800 nM.

On to `O=C(NCC=C(c1ccccc1)c1ccccc1)c1cnc2ccccc2c1`, for which, in experiment [2], the Ki is over 2000 nM.

Compound `CCCCCN(CCCCC)C(=O)[C@@H](CCC(=O)O)NC(=O)c1ccc(Cl)c(Cl)c1` returned an inhibition constant (Ki) in experiment [1] of 49 nM.

In turn, `O=C(NCC=C(c1ccccc1)c1ccccc1)c1ccnc2ccccc12` had a Ki in experiment [2] of over 2000 nM.

The compound `O=C(NCC=C(c1ccccc1)c1ccccc1)c1ccc2ccccc2c1` came in with an inhibitory constant (Ki) in experiment [1] of 450 nM.

In the case of `O=C(NCC=C(c1ccccc1)c1ccccc1)c1ccc(Cl)c(Cl)c1`, the Ki in experiment [1] was found to be 400 nM.

`O=C(NC/C=C/c1ccccc1)Nc1ccc(Cl)cc1`: in experiment [2], the Ki was over 4000 nM.

Take `O=C(NCC=C(c1ccccc1)c1ccccc1)c1ccc(Cl)cc1`: the Ki in experiment [1] is over 2000 nM.

`O=C(NCCC=C(c1ccccc1)c1ccccc1)Nc1ccc(Cl)cc1` showed a Ki in experiment [2] of 400 nM.

On to `CCCCCC(=CCNC(=O)Nc1ccc(Cl)cc1)CCCCC`, for which the affinity in experiment [2], expressed as Ki, was 200 nM.

On to `O=C(NCC=C(c1ccccc1)c1ccccc1)c1ccc2ccccc2n1`, for which the Ki in experiment [2] stood at 470 nM.

`O=C(NCC=C(c1ccccc1)c1ccccc1)c1cccc2ccccc12` showed a Ki in experiment [1] of 1000 nM.
